Results reported in ChEMBL document CHEMBL1150956, “Antitubercular natural products: berberine from the roots of commercial Hydrastis canadensis powder. Isolation of inactive 8-oxotetrahydrothalifendine, canadine, beta-hydrastine, and two new quinic acid esters, hycandinic acid esters-1 and -2” (1998).
Active and inactive are the calls of the source. No cut-off for these calls is given here.

How the values were obtained:
Staphylococcus aureus [1] = test: Antimicrobial activity against Staphylococcus aureus ATCC 13709 at 1000 ug/ml; assay type: functional, organism-based
Klebsiella pneumoniae [2] = test: Antimicrobial activity against Klebsiella pneumoniae ATCC 10031 at 1000 ug/ml; assay type: functional, organism-based
[3] = test system: Mycolicibacterium smegmatis; test: Antimicrobial activity against Mycobacterium smegmatis ATCC 607 at 1000 ug/ml; assay type: functional, organism-based
[4] = test system: Mycobacterium intracellulare; test: Antimicrobial activity against recombinant Mycobacterium intracellular expressing pMV361 lux after 3 days by luciferase assay; assay type: functional; settings: 72 h
Procedure, shortened: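 Recombinant M. intracellulare pMV361 lux at about 5e5 cfu/mL final, in Middlebrook 7H9 broth with compound at 0.1–50 µg/mL; no-drug 1% DMSO growth controls. Incubated at 36 °C in ambient air. 100 µL culture plus 100 µL of 1 mM luciferin, read as RLU at day 0 (within 30 min) and after 3 days.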

Candida albicans [5] = test: Antimicrobial activity against Candida albicans ATCC 10231 at 1000 ug/ml; assay type: functional, organism-based
Candida albicans [6] = test: Antimicrobial activity against Candida albicans ATCC 10231; assay type: functional
Klebsiella pneumoniae [7] = test: Antimicrobial activity against Klebsiella pneumoniae ATCC 10031; assay type: functional
Pseudomonas aeruginosa [8] = test: Antimicrobial activity against Pseudomonas aeruginosa ATCC 27853; assay type: functional
Escherichia coli [9] = test: Antimicrobial activity against Escherichia coli ATCC 9637; assay type: functional
[10] = test system: Mycolicibacterium smegmatis; test: Antimicrobial activity against Mycobacterium smegmatis ATCC 607; assay type: functional
Staphylococcus aureus [11] = test: Antimicrobial activity against Staphylococcus aureus ATCC 13709; assay type: functional
[12] = test system: Salmonella enterica subsp. enterica serovar Gallinarum; test: Antimicrobial activity against Salmonella gallinarum ATCC 9184; assay type: functional
Escherichia coli [13] = test: Antimicrobial activity against Escherichia coli ATCC 9637 at 1000 ug/ml; assay type: functional, organism-based
Pseudomonas aeruginosa [14] = test: Antimicrobial activity against Pseudomonas aeruginosa ATCC 27853 at 1000 ug/ml; assay type: functional, organism-based
[15] = test system: Salmonella enterica subsp. enterica serovar Gallinarum; test: Antimicrobial activity against Salmonella gallinarum ATCC 9184 at 1000 ug/ml; assay type: functional, organism-based

SMILES | Activity (Staphylococcus aureus [1]) | Activity (Klebsiella pneumoniae [2]) | Activity [3] | MIC [4] [µg/mL] | Activity (Candida albicans [5]) | also measured
COc1ccc2c(c1OC)C(=O)N1CCc3cc4c(cc3C1C2)OCO4 (configuration not stated) | inactive | inactive | inactive | > 50 | inactive | 
CCCCOC(=O)[C@@]1(OC(C)=O)CC(OC(C)=O)[C@H](OC(=O)/C=C/c2ccc(OC(C)=O)c(OC)c2)[C@H](OC(C)=O)C1 (some centres not stated) | inactive |  | inactive |  | inactive | 
CCCCOC(=O)[C@@]1(O)CC(OC(=O)/C=C/c2ccc(O)c(OC)c2)[C@H](O)[C@H](O)C1 (some centres not stated) | inactive |  | inactive |  | inactive | 
COc1c(O)ccc2c1C(=O)N1CCc3cc4c(cc3C1C2)OCO4 (configuration not stated) | inactive | inactive | inactive | > 50 | inactive | 
COc1ccc2c(c1OC)CN1CCc3cc4c(cc3[C@@H]1C2)OCO4 [CANADINE] | inactive | inactive | inactive | > 50 | inactive | 
CN[C@@H]1[C@H](O[C@H]2[C@H](O[C@H]3[C@H](O)[C@@H](O)[C@H](N=C(N)N)[C@@H](O)[C@@H]3N=C(N)N)O[C@@H](C)[C@]2(O)C=O)O[C@@H](CO)[C@H](O)[C@H]1O.CN[C@@H]1[C@H](O[C@H]2[C@H](O[C@H]3[C@H](O)[C@@H](O)[C@H](N=C(N)N)[C@@H](O)[C@@H]3N=C(N)N)O[C@@H](C)[C@]2(O)C=O)O[C@@H](CO)[C@H](O)[C@H]1O.O=S(=O)(O)O.O=S(=O)(O)O.O=S(=O)(O)O [STREPTOMYCIN SULFATE] |  |  |  |  |  | MIC (Candida albicans [6]): > 100 µg/mL; MIC (Klebsiella pneumoniae [7]): 1.56 µg/mL; MIC (Pseudomonas aeruginosa [8]): 25 µg/mL; MIC (Escherichia coli [9]): 6.25 µg/mL; MIC [10]: 1.56 µg/mL; MIC (Staphylococcus aureus [11]): 6.25 µg/mL; MIC [12]: 50 µg/mL
CCCCOC(=O)[C@@]1(O)CC(O)[C@H](OC(=O)/C=C/c2ccc(O)c(OC)c2)[C@H](O)C1 (some centres not stated) | inactive |  | inactive |  | inactive | 
CCCCOC(=O)[C@@]1(OC(C)=O)CC(OC(=O)/C=C/c2ccc(OC(C)=O)c(OC)c2)[C@H](OC(C)=O)[C@H](OC(C)=O)C1 (some centres not stated) | inactive |  | inactive |  | inactive | 
COc1c(OC(C)=O)ccc2c1C(=O)N1CCc3cc4c(cc3C1C2)OCO4 (configuration not stated) | inactive | inactive | inactive | > 50 | inactive | 
COc1ccc2cc3[n+](cc2c1OC)CCc1cc2c(cc1-3)OCO2.[Cl-] [BERBERINE CHLORIDE] |  |  |  | 200 |  | MIC (Candida albicans [6]): 100 µg/mL; MIC (Klebsiella pneumoniae [7]): 100 µg/mL; MIC [10]: 25 µg/mL; MIC (Staphylococcus aureus [11]): 50 µg/mL
COc1ccc2c(c1OC)C(=O)O[C@@H]2C1c2cc3c(cc2CCN1C)OCO3 (some centres not stated) | inactive | inactive | inactive |  | inactive | Activity (Escherichia coli [13]): inactive; Activity (Pseudomonas aeruginosa [14]): inactive; Activity [15]: inactive
CCCCOC(=O)[C@@]1(O)CC(OC(=O)/C=C/c2ccc(OC(C)=O)c(OC)c2)[C@H](OC(C)=O)[C@H](OC(C)=O)C1 (some centres not stated) | inactive |  | inactive |  | inactive | 
CCCCOC(=O)[C@@]1(O)CC(OC(C)=O)[C@H](OC(=O)/C=C/c2ccc(OC(C)=O)c(OC)c2)[C@H](OC(C)=O)C1 (some centres not stated) | inactive |  | inactive |  | inactive | 
